From ChEMBL document CHEMBL5244268, “Preventing Candida albicans biofilm formation using aromatic-rich piperazines” (Bioorg Med Chem, 2020) come the findings set out here.

Values after ≈ are worked out from the molar mass of the structure shown. Active and inactive are the calls of the source. No cut-off for these calls is given here.

For orientation: MIC means the lowest concentration that inhibits growth of the organism.

Data set [1] concerns Candida albicans. Description: Antibiofilm activity against Candida albicans ATCC 28366 assessed as reduction in hyphae formation at 4 ug/ml incubated for 4 hrs in spider medium by microscopic analysis. The format is functional, organism-based. Particulars: dose 4.0 µg/ml. Put shortly:
(§1)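 Yeast-form cells grown overnight in YPD at 30 °C. 50 µL inoculated into 5 mL hypha-inducing medium (e.g., Spider: 1% nutrient broth, 1% mannitol, 0.2% K2HPO4, pH 7.2) containing two-fold dilutions, then 4 h at 37 °C. At least 100 cells per replicate counted as hypha (pseudohyphae and intermediates included) or yeast. Compound-free control for maximal conversion. At least two independent experiments in triplicate.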

Data set [2] relates to Candida albicans. Description: Antibiofilm activity against Candida albicans ATCC 28366 assessed as inhibition of biofilm formation at 0.5 to 32 ug/ml incubated for 24 to 48 hrs by crystal violet staining based absorbance spectrometry analysis. The format is functional, organism-based. Particulars: dose 0.5-32 µg/ml, time 24-48 hrs. The method, boiled down: (§2)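 Overnight cultures (37 °C, aerobic, Sabouraud pH 7.0) adjusted to OD660 0.2, mixed 1:1 with two-fold serial dilutions in medium and incubated at 37 °C. Biofilm stained with crystal violet, dye released in 75% ethanol, A550 read. Growth relative to compound-free wells (100%) after blank subtraction. At least two independent experiments in triplicate, t test.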

For data set [3], the system named is Candida albicans. The data set is described as follows: Antibiofilm activity against Candida albicans ATCC 28366 assessed as inhibition of morphogenesis at 1 to 4 ug/ml incubated for 4 hrs in spider medium by microscopic analysis. Particulars: dose 1-4 µg/ml. Format: functional, organism-based. Put shortly:
as §1

The subject of data set [4] is Candida albicans. The data set is described as follows: Antifungal activity against Candida albicans ATCC 28366 assessed as reduction in fungal growth at up to 64 ug/ml incubated for 24 hrs by plate count determination. Format: functional, organism-based. Particulars: dose <= 64.0 µg/ml.
For data set [5], the system named is Candida albicans. The data set is described as follows: Antibiofilm activity against Candida albicans ATCC 28366 assessed as inhibition of nitrogen deprivation induced morphological switching at 1 to 4 ug/ml incubated for 4 hrs in SLAD media by microscopic analysis. Format: functional, organism-based. Particulars: dose 1-4 µg/ml. Put shortly:
as §1

Data set [6] deals with Candida albicans. The data set is described as follows: Antibiofilm activity against Candida albicans ATCC 28366 assessed as reduction in filamentation by measuring joint hyphae cell elongation at 1 ug/ml incubated for 4 hrs in spider medium by microscopic analysis. The format is functional, organism-based. Particulars: dose 1.0 µg/ml. The method, boiled down: as §1
Data set [7] is described as follows: Cytotoxicity against human B11 cells assessed as reduction in cell viability at 96 ug/ml incubated for 2 hrs by MTT assay. Format: toxicity, cell-based. Particulars: b11, 2 h, dose 96 µg/ml. The method, boiled down:
(§3)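 B11 human oral epithelial cells in K-SFM with bovine pituitary extract and EGF, grown to confluence (1 × 10⁵ cells/well, 37 °C, 5% CO2). Treated with two-fold dilutions from 96 to 1.5 µg/mL for 2 or 24 h, then MTT viability read. Triplicate, mean ± SD.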
On the technique in general: Tetrazolium assays rely on reduction of a dye to a coloured formazan, in cell work by metabolically active cells.

Data set [8] relates to Candida albicans. Description: Antibiofilm activity against Candida albicans LAM-1 assessed as reduction in fungal growth at 1 to 4 ug/ml incubated for 4 hrs in spider medium by plate count determination. Format: functional, organism-based. Particulars: dose 1-4 µg/ml. Put shortly: (§4)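 After the 4 h, 37 °C morphogenesis incubation in Spider medium (YPD overnight inoculum, 50 µL into 5 mL), OD660 measured to follow fungal growth; C. albicans viability confirmed by plate count.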

The test system of data set [9] is Candida albicans. Description: Antibiofilm activity against Candida albicans ATCC 28366 assessed as inhibition of filamentation at 2 ug/ml incubated for 4 hrs in Lee's medium by microscopic analysis. The format is functional, organism-based. Particulars: dose 2.0 µg/ml. The method, boiled down:
as §1

The nature of data set [10]: Cytotoxicity against human B11 cells assessed as reduction in cell viability at >=24 ug/ml incubated for 24 hrs by MTT assay. Format: toxicity, cell-based. Particulars: b11, 24 h, dose > 24 µg/ml. The method, boiled down: as §3
In data set [11] the test system is Candida albicans. Description: Antibiofilm activity against Candida albicans LAM-1 at 4 ug/ml incubated for 24 to 48 hrs by crystal violet staining based absorbance spectrometry analysis. Format: functional, organism-based. Particulars: dose 4.0 µg/ml, time 24-48 hrs. Put shortly: as §2
The subject of data set [12] is Candida albicans. Description: Antibiofilm activity against Candida albicans ATCC 28366 assessed as short hyphae formation at 2 ug/ml incubated for 4 hrs in spider medium by microscopic analysis. Format: functional, organism-based. Particulars: dose 2.0 µg/ml. Put shortly: as §1
The test system of data set [13] is Candida albicans. The data set is described as follows: Antibiofilm activity against FITC labeled Candida albicans ATCC 28366 in human GMSM-K cells assessed as reduction in fungal adherence to cells incubated for 4 hrs by fluorescence microscopic analysis. The format is functional, organism-based. Particulars: dose 6-48 µg/ml. Put shortly: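 Confluent GMSM-K monolayers (DMEM, 10% FBS) pre-incubated 30 min with two-fold dilutions in DMEM (37 °C, 5% CO2). FITC-labelled yeast (0.03 mg/mL FITC in 0.5 M NaHCO3 pH 8, 30 min, 37 °C) added at MOI 10³ for 4 h. After PBS washes, fluorescence read (ex 495/em 525 nm) as % of compound-free wells. Two independent experiments in triplicate.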

For data set [14], the system named is Candida albicans. The data set is described as follows: Antibiofilm activity against Candida albicans ATCC 28366 assessed as disruption of preformed biofilm incubated for 12 hrs by crystal violet staining based absorbance spectrometry analysis. The format is functional, organism-based. The method, boiled down: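 Mature biofilms grown 36 to 48 h in Sabouraud pH 7.0 without compound; medium and free cells removed, rinsed with 50 mM PBS pH 7.0, then two-fold serial dilutions in PBS added for 12 h at 37 °C. Residual biofilm stained with crystal violet, dye released in 75% ethanol, A550 read. PBS-treated biofilms as controls.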

Data set [15] has as its system Candida albicans. The data set is described as follows: Antibiofilm activity against Candida albicans ATCC 28366 assessed as reduction in fungal growth at 1 to 4 ug/ml incubated for 4 hrs in spider medium by plate count determination. Particulars: dose 1-4 µg/ml. The format is functional, organism-based. The method, boiled down:
as §4

Data set [16] deals with Candida albicans. Description: Antibiofilm activity against Candida albicans ATCC 28366 assessed as small subpopulation of hyphae formation at 2 ug/ml incubated for 4 hrs in spider medium by microscopic analysis. Format: functional, organism-based. Particulars: dose 2.0 µg/ml. Put shortly:
as §1

The test system of data set [17] is Candida albicans. The data set is described as follows: Antifungal activity against Candida albicans ATCC 28366 assessed as inhibition of fungal growth incubated for 24 hrs by plate count determination. The format is functional. The method, boiled down: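 Biofilm-assay setup (Sabouraud pH 7.0, inoculum OD660 0.2, serial two-fold dilutions, 37 °C). […] Highest value kept when replicates differ. At least two independent experiments in triplicate.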

For data set [18], the system named is Candida albicans. Description: Antibiofilm activity against Candida albicans ATCC 28366 assessed as inhibition of morphological switching at 1 ug/ml incubated for 4 hrs in YPD medium with fetal bovine serum by microscopic analysis. Format: functional, organism-based. Particulars: dose 1.0 µg/ml. The method, boiled down: as §1
Data set [19] deals with Candida albicans. The data set is described as follows: Antibiofilm activity against Candida albicans ATCC 28366 assessed as inhibition of N-acetylglucosamine induced morphological switching at 1 to 4 ug/ml incubated for 4 hrs by microscopic analysis. Particulars: dose 1-4 µg/ml. The format is functional, organism-based. Put shortly:
as §1

Data set [20] relates to Candida albicans. Description: Antibiofilm activity against Candida albicans ATCC 28366 at 1 ug/ml incubated for 24 to 48 hrs by crystal violet staining based absorbance spectrometry analysis. Particulars: dose 1.0 µg/ml, time 24-48 hrs. The format is functional, organism-based. Put shortly:
as §2

For the molecule `c1ccc(COc2ccc(C[C@H]3CN[C@@H](Cc4ccccc4)CN3)cc2)cc1`, the result in data set [1], in data set [11], in [12], in data set [16] and in [20] was Active. For the same molecule, the inhibition result in data set [2], in data set [3], in data set [9] and in [18] was “Active” each time. Besides, the outcome in data set [4], in [6], in data set [8], in [14] and in data set [15] was inactive. For the same molecule, the inhibition result in [5] and in data set [19] was “inactive” in each case. The figures for the Activity result in [7], in data set [10] and in data set [13] were “Toxic”, “Toxic” and “Dose-Dependent Effect”, respectively. Moreover, in [17], the MIC was 96 µg/mL (≈ 258 µM).
